Test results: ChEMBL document CHEMBL1949566 (Bioorg Med Chem Lett, 2012)
The source made the active and inactive calls. The calls are words filed in the database; no cut-off is given here.

Legend:
[1] = species on record: Rattus norvegicus; assay: Ratio of losartan IC50 to compound IC50 for displacement of [125I]angiotensin 2 from angiotensin 2 receptor type 1 in Sprague-Dawley rat adrenal cortex membranes; type: cell membranes; settings: Membrane
[2] = system: Rattus norvegicus; assay: Antihypertensive activity in conscious spontaneously hypertensive rat assessed as decrease in mean arterial blood pressure at 10 mg/kg, po up to 5 hrs; type: functional, organism-based; parameters: dose 10 mg/kg; settings: Artery
In short: (§1)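 SHRs were acclimatized 10 weeks, then habituated for 7 days to 37 °C chamber prewarming for 10 min, restraint and a tail cuff with pulse sensor. After stabilization, 10 mg/kg was given orally.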

[3] = molecular target: T1, Type-1 angiotensin II receptor (Oryctolagus cuniculus) (UniProt P34976); assay: Antagonist activity at angiotensin 2 receptor type 1 in New Zealand White rabbit descending thoracic aorta rings assessed as inhibition of noradrenaline-induced contraction preincubated for 30 mins prior noradrenaline challenge; type: functional, tissue-based
T1 sequence (whole entry): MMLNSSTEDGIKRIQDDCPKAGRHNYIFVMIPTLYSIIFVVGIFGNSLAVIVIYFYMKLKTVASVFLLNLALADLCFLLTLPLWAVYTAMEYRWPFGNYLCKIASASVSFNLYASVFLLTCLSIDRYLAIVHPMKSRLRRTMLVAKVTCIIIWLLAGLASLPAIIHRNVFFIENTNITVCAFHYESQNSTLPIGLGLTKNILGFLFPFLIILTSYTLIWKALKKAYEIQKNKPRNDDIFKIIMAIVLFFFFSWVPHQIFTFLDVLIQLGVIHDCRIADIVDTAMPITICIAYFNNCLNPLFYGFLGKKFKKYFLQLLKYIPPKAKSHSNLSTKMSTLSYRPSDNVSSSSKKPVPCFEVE

[4] = system: Rattus norvegicus; assay: Antihypertensive activity in conscious spontaneously hypertensive rat assessed as decrease in mean arterial blood pressure at 10 mg/kg, po up to 24 hrs; type: functional, organism-based; parameters: dose 10 mg/kg; settings: Artery; in short: as §1
[5] = molecular target: T1, Type-1 angiotensin II receptor (Oryctolagus cuniculus); assay: Ratio of losartan IC50 to compound IC50 for antagonist activity at angiotensin 2 receptor type 1 in New Zealand White rabbit descending thoracic aorta rings; type: functional, tissue-based
[6] = system: Rattus norvegicus; assay: Antihypertensive activity in furosemide treated rat high-renin model assessed as decrease in mean arterial pressure at 10 mg/kg, po up to 8 hrs; type: functional, organism-based; parameters: dose 10 mg/kg; settings: Artery
In short: (§2)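 Furosemide 10 mg/kg sc was given 20 and 2 h before the experiment, with food and water withdrawn for 24 h. Mean arterial pressure and heart rate were recorded by polygraph. After about 60 min of stabilization, 10 mg/kg was given orally. Readings were taken at 20, 40 and 60 min, then every 30 min to 8 h.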

[7] = molecular target: T1, Type-1 angiotensin II receptor (Oryctolagus cuniculus); assay: Antagonist activity at angiotensin 2 receptor type 1 in New Zealand White rabbit descending thoracic aorta rings assessed as inhibition of KCl-induced contraction preincubated for 30 mins prior KCl challenge; type: functional, tissue-based
[8] = molecular target: T2, Type-1 angiotensin II receptor (Oryctolagus cuniculus, UniProt P34976); assay: Antagonist activity at angiotensin 2 receptor type 1 in New Zealand White rabbit descending thoracic aorta rings assessed as inhibition of angiotensin 2-induced contraction preincubated for 30 mins prior angiotensin 2 challenge; type: functional, tissue-based
T2 sequence (P34976 whole entry): T1 sequence (whole entry)
In short: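 Aortic rings held at 2 g resting tension and equilibrated 60 min with repeated washing in Krebs bicarbonate solution. Responsiveness was checked with AngII, then a control cumulative AngII concentration–contractile response curve was run. After washout, test substance was incubated 30 min and a second AngII curve obtained.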

[9] = system: Rattus norvegicus; assay: Antihypertensive activity in iv dosed pithed rat model assessed as inhibition of angiotensin 2-induced pressor response by gould pressure transducer-coupled grass polygraphy; type: functional
In short: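 Pithed rats had blood pressure recorded by an arterial catheter to a pressure transducer/polygraph. After about 60 min of stabilization, AngII (100 ng/kg iv) was given three times at 15 min intervals to set a basal pressor response. Compound was then given iv, followed by AngII 100 ng/kg iv. ED50 for 50% inhibition of maximal pressor response came from the dose–pressure curve.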

[10] = Displacement of [125I]angiotensin 2 from angiotensin 2 receptor type 1 in Sprague-Dawley rat adrenal cortex membranes after 60 mins by gamma counting; type: cell membranes, Membrane
In short: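 Adrenal cortex membranes came from male Sprague–Dawley rats (200–250 g); the pellet was taken by differential centrifugation up to 100,000 g. Membranes (60–70 µg protein/assay) were suspended in 50 mM Tris–HCl, 10 mM MgCl2, 0.25% BSA, pH 7.4, with [125I]AngII (0.05 nM) and test compound (3×10^-12 to 10^-6 M, DMSO). Incubation ran 60 min at 25 °C and ended by GF/B filtration. IC50 is 50% inhibition of binding.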

[11] = species on record: Rattus norvegicus; assay: Displacement of [125I]angiotensin 2 from angiotensin 2 receptor type 1 in Sprague-Dawley rat adrenal cortex membranes at 10 uM after 60 mins by gamma counting; type: cell membranes; settings: Membrane
[12] = system: Rattus norvegicus; assay: Ratio of losartan ED50 to compound ED50 for antihypertensive activity in iv dosed pithed rat model assessed as inhibition of angiotensin 2-induced pressor response; type: functional
[13] = system: Rattus norvegicus; assay: Effect on basal heart rate in furosemide treated rat high-renin model at 10 mg/kg, po up to 8 hrs; type: ADME, organism-based; parameters: dose 10 mg/kg, route oral; settings: in vivo; in short: as §2
[14] = AUC in Sprague-Dawley rat at 3 mg/kg, po; type: ADME, organism-based; parameters: dose 3 mg/kg, route oral; settings: plasma
In short: (§3)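 Male Sprague–Dawley rats (n = 7) given a single oral dose of 3 mg/kg. AUC, Cmax, Tmax, t1/2, Cl/F and Vss/F were derived from plasma profiles and reported as mean ± S.D.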

[15] = Half life in Sprague-Dawley rat at 3 mg/kg, po; type: ADME, organism-based; parameters: dose 3 mg/kg, route oral; settings: in vivo; in short: as §3
[16] = Tmax in Sprague-Dawley rat at 3 mg/kg, po; type: ADME, organism-based; parameters: dose 3 mg/kg, route oral; settings: in vivo; in short: as §3
[17] = system: Rattus norvegicus; assay: Drug excretion in Sprague-Dawley rat at 3 mg/kg, po; type: ADME, organism-based; parameters: dose 3 mg/kg, route oral; settings: in vivo
[18] = Oral steady-state volume of distribution in Sprague-Dawley rat at 3 mg/kg; type: ADME, organism-based; parameters: dose 3 mg/kg; settings: in vivo, read-out: Vss/F; in short: as §3
[19] = system: Rattus norvegicus; assay: Antihypertensive activity in conscious spontaneously hypertensive rat assessed as decrease in mean arterial blood pressure at 10 mg/kg, po at 5 hrs post dose; type: functional, Artery; parameters: scale not given: the % may be the effect or the level left; in short: as §1
[20] = Toxicity in po dosed rat assessed maximum tolerated dose; type: organism-based; settings: in vivo
In short: (§4)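 Maximum tolerated dose from a single oral administration.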

[21] = Cmax in Sprague-Dawley rat at 3 mg/kg, po; type: ADME, organism-based; parameters: dose 3 mg/kg, route oral; settings: in vivo; in short: as §3
[22] = Toxicity in po dosed mouse assessed maximum tolerated dose; type: organism-based; settings: in vivo; in short: as §4
[23] = Apparent oral clearance in Sprague-Dawley rat at 3 mg/kg; type: ADME, organism-based; parameters: dose 3 mg/kg, route oral; settings: in vivo; in short: as §3

Row | Compound | IC50 [8] [nM] | ED50 [9] [mg/kg] | IC50 [10] [nM] | also measured
1 | CCCCc1nc(C)c(CC(=S)N(C)C)c(=O)n1Cc1ccc(-c2ccccc2-c2nnn[nH]2)cc1 [listing 1 of 2 here] | – | – | – | Ratio IC50 [1]: 615; Activity [2]: Active; inhibition [3]: inactive; Activity [4]: Active; Ratio IC50 [5]: 145; Activity [6]: Active; inhibition [7]: inactive
2 | CCCCc1nc(C)c(CC(=O)N2CCCC2)c(=O)n1Cc1ccc(-c2ccccc2-c2nnn[nH]2)cc1 | 1.58 | 0.056 | 59.2 | inhibition [11]: 76.7%
3 | CCCCc1nc(C)c(CCC(=O)O)c(=O)n1Cc1ccc(-c2ccccc2-c2nnn[nH]2)cc1 | – | 0.094 | 306 | inhibition [11]: 27.9%
4 | CCCCc1nc(C)c(CCC(=O)N2CC(C)OC(C)C2)c(=O)n1Cc1ccc(-c2ccccc2-c2nnn[nH]2)cc1 (stereo unspecified) | 13.1 | 0.228 | 72.6 | –
5 | CCCCc1nc(C)c(CC(=S)N(CC)CC)c(=O)n1Cc1ccc(-c2ccccc2-c2nnn[nH]2)cc1 | 1.31 | 0.023 | 6.27 | –
6 | CCCc1nc(C)c(CC(=O)N(CC)CC)c(=O)n1Cc1ccc(-c2ccccc2-c2nnn[nH]2)cc1 | 4.69 | – | – | –
7 | CCCCc1nc(C)c(CCC(=O)N2CCCC2)c(=O)n1Cc1ccc(-c2ccccc2-c2nnn[nH]2)cc1 | – | 0.206 | 70.5 | –
8 | CCCCc1nc(Cl)c(CO)n1Cc1ccc(-c2ccccc2-c2nnn[nH]2)cc1 [LOSARTAN] | – | 0.336 | 80 | –
9 | CCCCc1nc(C)c(CCC(=O)OCC)c(=O)n1Cc1ccc(-c2ccccc2-c2nnn[nH]2)cc1 | 2.51 | 0.066 | 131 | –
10 | CCCCc1nc(C)c(CC(=O)N2CCCCC2)c(=O)n1Cc1ccc(-c2ccccc2-c2nnn[nH]2)cc1 | – | 0.063 | 63.3 | inhibition [11]: 71.7%
11 | CCCCc1nc(C)c(CC(=O)OCC)c(=O)n1Cc1ccc(-c2ccccc2-c2nnn[nH]2)cc1 | – | 0.108 | 66.2 | –
12 | CCCCc1nc(C)c(CC(=S)N2CCCCCC2)c(=O)n1Cc1ccc(-c2ccccc2-c2nnn[nH]2)cc1 | 6.11 | 0.034 | 8.04 | –
13 | CCCCc1nc(C)c(CC(=O)N2CCC[C@H]2C(=O)OC)c(=O)n1Cc1ccc(-c2ccccc2-c2nnn[nH]2)cc1 | – | 0.043 | 59.3 | –
14 | CCCCc1nc(C)c(CCC(=O)N2CCOCC2)c(=O)n1Cc1ccc(-c2ccccc2-c2nnn[nH]2)cc1 | – | 0.143 | 60 | –
15 | CCCCc1nc(C)c(CC(=O)N2CCN(C)CC2)c(=O)n1Cc1ccc(-c2ccccc2-c2nnn[nH]2)cc1 | – | – | 19 | –
16 | CCCCc1nc(C)c(CC(=O)N(C)C)c(=O)n1Cc1ccc(-c2ccccc2-c2nnn[nH]2)cc1 | – | 0.018 | – | Ratio ED50 [12]: 19; inhibition [11]: 71.7%
17 | CCCCc1nc(C)c(CC(=O)O)c(=O)n1Cc1ccc(-c2ccccc2-c2nnn[nH]2)cc1 | – | 0.13 | 431 | inhibition [11]: 3.65%
18 | CCCCc1nc(C)c(CC(=O)N2CC(C)OC(C)C2)c(=O)n1Cc1ccc(-c2ccccc2-c2nnn[nH]2)cc1 (stereo unspecified) | 1.03 | 0.029 | 24 | –
19 | CCCCc1nc(C)c(CCC(=O)N2CCCCC2)c(=O)n1Cc1ccc(-c2ccccc2-c2nnn[nH]2)cc1 | – | 0.164 | 64.7 | –
20 | CCCCc1nc(C)c(CC(=S)N(C)C)c(=O)n1Cc1ccc(-c2ccccc2-c2nnn[nH]2)cc1 [listing 2 of 2 here] | 0.42 | 0.018 | 0.13 | Ratio ED50 [12]: 19
21 | CCCCc1nc(C)c(CC(=O)N2CCC[C@H]2C(N)=O)c(=O)n1Cc1ccc(-c2ccccc2-c2nnn[nH]2)cc1 | – | 0.023 | 17 | –
22 | CCCc1nc(C)c(CC(=O)O)c(=O)n1Cc1ccc(-c2ccccc2-c2nnn[nH]2)cc1 | 27.1 | – | – | –
23 | CCCCc1nc(C)c(CC(=S)N(C)C)c(=O)n1Cc1ccc(-c2ccccc2-c2nnn[n-]2)cc1.O.O.O.[K+] | – | – | – | Activity [13]: Non-toxic; AUC [14]: 678 ng·h/mL; half-life [15]: 5.3 h; Tmax [16]: 6 min; Ae [17]: Active; Vd/F [18]: 37.3 L/kg; Activity [19]: 75%; MTD [20]: > 2000 mg/kg; Cmax [21]: 242 ng/mL; MTD [22]: > 2000 mg/kg; CL/F [23]: 84 mL/min/kg
24 | CCCCc1nc(C)c(CC(=O)N2CCSCC2)c(=O)n1Cc1ccc(-c2ccccc2-c2nnn[nH]2)cc1 | – | 0.038 | 9 | –
25 | CCCCc1nc(C)c(CCC(=O)N2CCSCC2)c(=O)n1Cc1ccc(-c2ccccc2-c2nnn[nH]2)cc1 | – | 0.204 | 28 | –
26 | CCCCc1nc(C)c(CC(=O)N2CCOCC2)c(=O)n1Cc1ccc(-c2ccccc2-c2nnn[nH]2)cc1 | – | 0.018 | 23 | Ratio ED50 [12]: 19
27 | CCCCc1nc(C)c(CCC(=O)N2CCC[C@H]2C(=O)OC)c(=O)n1Cc1ccc(-c2ccccc2-c2nnn[nH]2)cc1 | – | 0.063 | 58.5 | –
28 | CCCCc1nc(C)c(CC(=O)N(CC)CC)c(=O)n1Cc1ccc(-c2ccccc2-c2nnn[nH]2)cc1 | 30.8 | 0.089 | – | –
